Bioassay records (PubChem BioAssay)
Pf Dd2 inh – inhibitors of Plasmodium falciparum Dd2 growth; P. falciparum Dd2 growth, SYBR Green, 72 h; hits give low values; activity change, % at 10 µM; hit rate 2.3% among 94,000; AID 1159554; in the data active = activity change below about -80%; inconclusive = no clear call, values can overlap the other calls
IDH1 R132H inh – inhibitors of human IDH1 R132H; IDH1 R132H reductase, diaphorase/resazurin fluorescence, 60 min; O75874; hit rate 0.18% among 70,000; inhibition, % at 10 µM; in the data active = inhibition above about 34%; inconclusive = no clear call, values can overlap the other calls; inactive = below about 11%;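 also: 0% = DMSO and 100% = no enzyme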
Target sequence (O75874 whole entry R132H): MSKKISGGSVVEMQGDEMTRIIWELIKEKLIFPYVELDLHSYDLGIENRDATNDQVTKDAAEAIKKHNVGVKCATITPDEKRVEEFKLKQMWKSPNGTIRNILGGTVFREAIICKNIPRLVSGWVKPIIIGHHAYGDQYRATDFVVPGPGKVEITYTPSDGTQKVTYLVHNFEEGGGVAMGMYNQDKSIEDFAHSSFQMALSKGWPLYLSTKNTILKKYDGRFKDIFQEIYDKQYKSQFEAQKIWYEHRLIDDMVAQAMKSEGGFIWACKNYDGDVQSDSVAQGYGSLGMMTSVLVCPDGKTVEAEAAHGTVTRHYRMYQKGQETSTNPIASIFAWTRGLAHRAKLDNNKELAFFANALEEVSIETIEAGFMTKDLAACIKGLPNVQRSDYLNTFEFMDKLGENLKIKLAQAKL
KDM4C inh – blocks human GASC-1 (KDM4C) demethylase activity | inhibition, % at 12.5 µM | GST-KDM4C 2-372, H3K9me3 peptide, LANCE TR-FRET | hit rate 0.15% among 96,000;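 active = mean replicate inhibition above about 25%, with at least 55% of replicates also reaching it, limit read from the data, passing the limit was not always enough; inconclusive = only one of those two conditions met; inactive = neither condition met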
Target sequence (Q9H3R0 2-372 limits assumed): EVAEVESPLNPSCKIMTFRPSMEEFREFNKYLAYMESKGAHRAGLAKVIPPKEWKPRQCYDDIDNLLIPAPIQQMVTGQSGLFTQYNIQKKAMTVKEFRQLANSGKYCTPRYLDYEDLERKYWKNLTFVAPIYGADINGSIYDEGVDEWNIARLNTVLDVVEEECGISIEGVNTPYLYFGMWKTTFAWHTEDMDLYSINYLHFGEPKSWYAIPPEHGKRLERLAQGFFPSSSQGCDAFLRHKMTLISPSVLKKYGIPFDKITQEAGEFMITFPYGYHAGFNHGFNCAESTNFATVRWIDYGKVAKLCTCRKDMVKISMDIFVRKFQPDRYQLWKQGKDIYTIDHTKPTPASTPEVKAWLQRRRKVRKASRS
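reagent = H3K9me3 peptide substrate, Fe(II), 2-oxoglutarate | system = GST-tagged GASC-1 (JMJD2C) catalytic fragment, aa 2-372 | amount = enzyme final amount 10 nM | read-out = Fall in 671/618 emission ratio as inhibition | medium = HEPES buffer, pH 7.5, plus ascorbate | schedule = 30 min reaction, 60 min detection, RT | measured by = LANCE TR-FRET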
T cruzi growth-1 – inhibitors of T. cruzi proliferation. AID 624255. inhibition, % at 8.34 µM. T. cruzi beta-gal in NIH3T3, GalScreen luminescence, 90 h. hit rate 5.9% among 77,000;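 active = mean inhibition above about 93%, with at least 55% of replicates each passing it, limit read from the data, passing the limit was not always enough; inconclusive = only one of those two conditions holds; inactive = neither condition holds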
T cruzi growth-2 – blocks T. cruzi growth in NIH3T3 host cells. T. cruzi beta-gal in NIH3T3, GalScreen luminescence, 90 h. AID 651739. inhibition, % at 8.35 µM. shares compounds with T cruzi growth-1. hit rate 72% among 5,600;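 active = mean replicate inhibition above about 95% and at least 55% of replicates individually reaching it, limit read from the data; inconclusive = only one of the two criteria is met; inactive = neither criterion is met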
T cruzi growth-3 – Trypanosoma cruzi proliferation inhibition | shares compounds with T cruzi growth-1 | hit rate 21% among 5,600 | T. cruzi beta-gal in NIH3T3, GalScreen luminescence, 90 h | inhibition, % at 2.09 µM | AID 651740;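 active = mean inhibition above about 95%, with at least 55% of replicates also reaching it, limit read from the data; inconclusive = meets just one of the two conditions; inactive = meets neither condition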;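 also: plate controls were neutral control median for no effect and positive control median for full effect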
NIH3T3 tox – kills mouse NIH/3T3 fibroblasts | NIH/3T3 viability, CellTiter-Glo ATP luminescence, 90 h | hit rate 14% among 5,600 | cytotoxicity (signal decrease), % at 8.35 µM | AID 651742 | shares compounds with T cruzi growth-1;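 active = mean signal decrease across replicates above about 35% based on untreated-well scatter, with enough replicates individually passing, limit read from the data; inconclusive = no rule stated though some were filed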;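 also: 0% = median of neutral control wells and 100% = median of positive control wells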
NIH3T3 tox 2 – cytotoxicity in mouse NIH/3T3 fibroblasts; hit rate 56% among 5,600; NIH/3T3 viability, CellTiter-Glo ATP luminescence, 90 h; shares compounds with T cruzi growth-1; inhibition, % at 24.9 µM;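 active = mean loss of cell viability signal at or above a set limit, and enough replicates individually reaching it; inconclusive = meets only the mean limit or only the replicate share; inactive = meets neither condition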;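 also: 0% = median of neutral control wells and 100% = median of positive control wells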
The depositor's hits bear a star; ? = inconclusive; nt = no result shown. Sampled rows, rich in hits. Any-hit rate of the full collection: about 5.8%.

SMILES | Pf Dd2 inh | IDH1 R132H inh | KDM4C inh | T cruzi growth-1 | T cruzi growth-2 | T cruzi growth-3 | NIH3T3 tox | NIH3T3 tox 2
C[C@H]1CN([C@@H](C)CO)C(=O)c2ccccc2-c2ccccc2CO[C@@H]1CN(C)Cc1ccncc1 | -3 | 5 | 0 | ? | 73 | 7 | 13 | 11
C[C@H](CO)N1C[C@H](C)[C@H](CN(C)S(=O)(=O)c2ccccc2)Oc2ncc(C#Cc3ccccc3)cc2C1=O | -20 | 0 | -1 | 98 | nt | nt | nt | nt
N#C[C@@H]1[C@H](c2ccc(C#CCC3CCCC3)cc2)[C@@H](CO)N1C(=O)c1ccccn1 | -36 | nt | -4 | 100* | 99* | 109* | 5 | 107*
O=C(C[C@@H]1C[C@@H]2c3cc(NS(=O)(=O)c4ccccc4)ccc3O[C@@H]2[C@H](CO)O1)N1CCCCC1 | -3 | 0 | 0 | 104* | 64 | 2 | 21 | 18
Cc1cccc(S(=O)(=O)N2CCCCN3[C@H](CO)[C@@H](c4ccc(C#CC(C)C)cc4)[C@@H]3C2)c1 | -28 | nt | 1 | 118* | 101* | 98* | 10 | 49*
C[C@@H]1CN([C@@H](C)CO)C(=O)c2cc(NS(=O)(=O)c3cccs3)ccc2O[C@@H](C)CCCCO[C@@H]1CN(C)Cc1ccc(C(F)(F)F)cc1 | -67 | 1 | 0 | ? | 102* | 118* | -24 | 63*
O=C(Nc1ccccc1)N1CCCCN2[C@H](C1)[C@@H](c1ccc(-c3ccccc3F)cc1)[C@@H]2CO | -11 | nt | -1 | 73 | nt | nt | nt | nt
C[C@@H]1CN([C@@H](C)CO)C(=O)c2cc(NS(=O)(=O)c3ccc(Cl)cc3)ccc2O[C@@H]1CN(C)Cc1ccc(C(=O)Nc2ccccc2N)cc1 | ? | nt | -2 | 106* | 108* | 55 | 21 | 62*
COc1ccc(C#Cc2ccc([C@@H]3[C@H]4CN(C(=O)Nc5cccc(F)c5)CCCCN4[C@H]3CO)cc2)cc1 | -51 | nt | -2 | 68 | nt | nt | nt | nt
C[C@@H]1CN([C@@H](C)CO)S(=O)(=O)c2ccc(C#CC3CCCC3)cc2O[C@H]1CN(C)C(=O)c1cccc(F)c1 | ? | nt | -2 | 120* | 91 | 100* | 41* | 106*
Cc1noc(C)c1S(=O)(=O)Nc1ccc2c(c1)C(=O)N([C@H](C)CO)C[C@H](C)[C@H](CN(C)C(=O)Nc1ccc(C(F)(F)F)cc1)OCCCC[C@H](C)O2 | -20 | 0 | 1 | 101 | nt | nt | nt | nt
NC(=O)c1c(NC(=O)COc2ccc3ccccc3c2)sc2c1CCCCCC2 | nt | 0 | nt | nt | nt | nt | nt | nt
CCCC#Cc1ccc2c(c1)O[C@@H](CN(C)S(=O)(=O)c1cccc(F)c1)[C@@H](C)CN([C@@H](C)CO)S2(=O)=O | -55 | 0 | -2 | 121* | 105* | 102* | 20 | 84*
C[C@H]1CCCCO[C@@H](CN(C)C(=O)Nc2ccccc2)[C@@H](C)CN([C@@H](C)CO)C(=O)c2cc(NC(=O)Nc3ccc(C(F)(F)F)cc3)ccc2O1 | -15 | 2 | 0 | nt | nt | nt | nt | nt
C[C@@H]1CN([C@H](C)CO)C(=O)Cc2cc(NC(=O)Nc3ccc4c(c3)OCO4)ccc2O[C@H]1CN(C)Cc1ccc(Oc2ccccc2)cc1 | 9 | -1 | 11 | ? | 113* | 69 | 29 | 31*
COc1ccc(C#Cc2ccc3c(c2)O[C@@H](CN(C)S(=O)(=O)c2ccccc2F)[C@H](C)CN([C@H](C)CO)S3(=O)=O)cc1 | -78 | 0 | -4 | nt | nt | nt | nt | nt
Cc1ccc(S(=O)(=O)N(C)C[C@H]2Oc3c(NC(=O)c4nc5ccccc5s4)cccc3C(=O)N([C@@H](C)CO)C[C@@H]2C)cc1 | -66 | nt | 10 | 115* | ? | 93 | 10 | 44*
Cc1cccc(-c2ccc([C@H]3[C@@H](CO)N4CCCCN(S(=O)(=O)c5cccc(C)c5)C[C@H]34)cc2)c1 | -85* | nt | 1 | 100* | 88 | 106* | 50* | 103*
O=C(C1CCCC1)N1CCCCN2[C@H](C1)[C@@H](c1ccc(C#CC3CC3)cc1)[C@@H]2CO | 28 | nt | nt | 84 | nt | nt | nt | nt
COc1ccc(NC(=O)N2CCCCN3[C@@H](CO)[C@H](c4ccc(C5=CCCC5)cc4)[C@@H]3C2)cc1 | -32 | nt | nt | 84 | nt | nt | nt | nt
Cc1ccc(NC(=O)CCCN2C(=O)c3ccccc3C2=O)c([N+](=O)[O-])c1 | nt | 0 | nt | nt | nt | nt | nt | nt
C[C@H]1CCCCO[C@@H](CN(C)S(=O)(=O)c2ccccc2)[C@@H](C)CN([C@@H](C)CO)C(=O)c2cc(NC(=O)Nc3ccc(C(F)(F)F)cc3)ccc2O1 | -83* | nt | 0 | 100* | 100* | 113* | 19 | 8
COc1ccc(NC(=O)CN(C)S(=O)(=O)c2ccc(C)cc2)cc1OC | nt | 0 | nt | nt | nt | nt | nt | nt
O=C(Nc1cccc(F)c1)N1CCCCN2[C@H](CO)[C@@H](c3ccc(C#Cc4ccccc4)cc3)[C@@H]2C1 | -18 | nt | 0 | 88 | nt | nt | nt | nt
CCCN(C)C[C@H]1Oc2ncc(C#Cc3ccccc3OC)cc2C(=O)N([C@@H](C)CO)C[C@H]1C | 78 | -1 | -2 | nt | nt | nt | nt | nt
SMILES | Pf Dd2 inh | IDH1 R132H inh | KDM4C inh | T cruzi growth-1 | T cruzi growth-2 | T cruzi growth-3 | NIH3T3 tox | NIH3T3 tox 2
C[C@H](CO)N1C[C@H](C)[C@@H](CN(C)C)Oc2cc(C#CCC3CCCC3)ccc2S1(=O)=O | -31 | -3 | -1 | ? | 107* | 86 | 31 | 103*
COc1ccc(S(=O)(=O)Nc2ccc3c(c2)C(=O)N([C@@H](C)CO)C[C@@H](C)[C@@H](CN(C)Cc2ccc(Cl)c(Cl)c2)OCCCC[C@@H](C)O3)cc1 | -68 | 0 | 1 | nt | nt | nt | nt | nt
CN1c2ccc(-c3ccccc3)cc2[C@H]2[C@H](CCN2C(=O)Cc2ccccn2)[C@@H]1CO | -3 | nt | 3 | 113* | 103* | 59 | -41 | -11
C[C@H](CO)N1C[C@H](C)[C@@H](CN(C)Cc2ccc(Oc3ccccc3)cc2)Oc2ccc(NC(=O)Nc3ccc4c(c3)OCO4)cc2C1=O | -25 | nt | 2 | ? | 111* | -24 | 15 | -2
Cc1cc(C(=O)Nc2cccc3c2O[C@@H](CN(C)Cc2ccccc2)[C@@H](C)CN([C@H](C)CO)C3=O)n(C)n1 | 10 | 1 | 2 | 26 | nt | nt | nt | nt
CN(C)CC#Cc1ccc([C@H]2[C@@H](CO)N3CCCCN(C(=O)C4CC4)C[C@H]23)cc1 | 23 | nt | nt | 102* | 6 | -24 | 21 | 36*
C[C@H]1CCCCO[C@@H](CN(C)C(=O)Nc2ccc(C(F)(F)F)cc2)[C@@H](C)CN([C@@H](C)CO)C(=O)c2cc(NC(=O)CCC(F)(F)F)ccc2O1 | -58 | nt | -1 | ? | 99* | 110* | 17 | 17
C/C=C/c1ccccc1[C@@H]1[C@H](C#N)N(c2ncc(CC)s2)[C@H]1CO | -8 | nt | -1 | nt | nt | nt | nt | nt
COc1ccccc1-c1cc(=O)c2ccccc2o1 | nt | -1 | nt | nt | nt | nt | nt | nt
C[C@H]1CCCCO[C@H](CN(C)S(=O)(=O)c2ccc(F)cc2)[C@@H](C)CN([C@@H](C)CO)C(=O)c2cc(NC(=O)Nc3ccc(F)cc3)ccc2O1 | -72 | nt | -3 | 107* | 105* | 108* | 3 | 10
